According to ChEMBL document CHEMBL1126988, “Quinolone antibacterials containing the new 7-[3-(1-aminoethyl)-1- pyrrolidinyl] side chain: the effects of the 1-aminoethyl moiety and its stereochemical configurations on potency and in vivo efficacy” (J Med Chem, 1993):
In brackets after ≈: the same amount, converted by molar mass.

Key:
[1] = system: Escherichia coli; assay: Antibacterial activity in vitro against Escherichia coli Vogel; assay type: functional; settings: Escherichia coli; read-out: MIC
How it was run: (§1)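 Standard microtitration broth assay against a panel of 10 Gram-positive and Gram-negative organisms. MIC read in µg/mL and averaged over multiple experiments.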

[2] = system: Streptococcus pneumoniae; assay: Minimum inhibitory concentration was evaluated in vitro against Streptococcus pneumoniae SV-1; assay type: functional; settings: Streptococcus pneumoniae; read-out: MIC; how it was run: as §1
[3] = system: Staphylococcus aureus; assay: Minimum inhibitory concentration was evaluated in vitro against Staphylococcus aureus UC 76; assay type: functional; settings: Staphylococcus aureus; read-out: MIC; how it was run: as §1
[4] = system: Staphylococcus aureus; assay: Minimum inhibitory concentration was evaluated in vitro against Staphylococcus aureus H 228; assay type: functional; settings: Staphylococcus aureus; read-out: MIC; how it was run: as §1
[5] = system: Klebsiella pneumoniae; assay: Minimum inhibitory concentration was evaluated in vitro against Klebsiella pneumoniae MGH2; assay type: functional; settings: Klebsiella pneumoniae; read-out: MIC; how it was run: as §1
[6] = system: Escherichia coli; assay: Antibacterial activity against Escherichia coli Vogel after oral administration in mouse; assay type: functional; settings: for ED50: Escherichia coli, po, read-out: PD50
[7] = species on record: Mus musculus; assay: Compounds were evaluated for phototoxicity no-effect dose in mouse; assay type: functional
How it was run: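 Depilated female CD-1 mice, five per dose plus controls. Animals are dosed orally and then exposed daily to UV-A (320–400 nm) for 3 h, for up to 4 days or until a definite positive response. Redness or erythema relative to controls, read 24 h after irradiation, counts as positive. Reported as the highest dose with no effect (mg/kg).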

[8] = system: Pseudomonas aeruginosa; assay: Minimum inhibitory concentration was evaluated in vitro against Pseudomonas aeruginosa UI-18; assay type: functional; settings: Pseudomonas aeruginosa; read-out: MIC; how it was run: as §1
[9] = system: Providencia rettgeri; assay: Minimum inhibitory concentration was evaluated in vitro against Providencia rettgeri M1771; assay type: functional; settings: Providencia rettgeri; read-out: MIC; how it was run: as §1
[10] = system: Streptococcus pyogenes; assay: Minimum inhibitory concentration was evaluated in vitro against Streptococcus pyogenes C 203; assay type: functional; settings: Streptococcus pyogenes; read-out: MIC; how it was run: as §1
[11] = system: Enterococcus faecalis; assay: Minimum inhibitory concentration was evaluated in vitro against Enterococcus faecalis MGH-2; assay type: functional; settings: Enterococcus faecalis; read-out: MIC; how it was run: as §1
[12] = system: Escherichia coli; assay: Antibacterial activity against Escherichia coli Vogel after subcutaneous administration in mouse; assay type: functional; settings: Escherichia coli, sc; read-out: PD50
[13] = system: Enterobacter cloacae; assay: Minimum inhibitory concentration in vitro against Enterobacter cloacae MA 2646; assay type: functional; settings: Enterobacter cloacae; read-out: MIC
[14] = Clonogenic cytotoxicity against hamster V-79 cells; assay type: functional, Cricetulus griseus, V79
How it was run: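 Chinese hamster V-79 cells grown overnight, then drug-treated for 3 h at 37 °C. Medium is replaced with fresh medium and cells are incubated 5 days to allow colony formation. IC50 (µg/mL) is the concentration inhibiting colony formation by 50% relative to control.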

[15] = system: Streptococcus pyogenes; assay: Compounds were evaluated in vivo for antibacterial activity for mouse protection against Streptococcus pyogenes C 203 after oral administration; assay type: functional; settings: Streptococcus pyogenes, C 203, po; read-out: PD50
[16] = system: Streptococcus pyogenes; assay: Antibacterial activity measured as mouse protection against Streptococcus pyogenes C 203 after subcutaneous administration; assay type: functional; settings: Streptococcus pyogenes, C 203, sc; read-out: PD50

| Structure (SMILES) | MIC [1] [µg/mL] | MIC [2] [ng/mL] | MIC [3] [ng/mL] | MIC [4] [µg/mL] | MIC [5] [µg/mL] | ED50 [6] [mg/kg] | Dose [7] [mg/kg] | MIC [8] [µg/mL] | MIC [9] [µg/mL] | MIC [10] [µg/mL] | MIC [11] [µg/mL] | ED50 [12] [mg/kg] | MIC [13] [µg/mL] | Cytotoxicity [14] [µg/mL] | PD50 [6] [mg/kg] | ED50 [15] [mg/kg] | ED50 [16] [mg/kg] |
| --- | --- | --- | --- | --- | --- | --- | --- | --- | --- | --- | --- | --- | --- | --- | --- | --- | --- |
| CNCC1CCN(c2c(F)c(N)c3c(=O)c(C(=O)O)cn(C4CC4)c3c2F)C1 (configuration not stated) | 0.025 (≈ 0.0637 µM) | 3 (≈ 0.00765 µM) | 6 (≈ 0.0153 µM) | 0.013 (≈ 0.0331 µM) | 0.05 (≈ 0.127 µM) | 8 | >100 | 0.4 (≈ 1.02 µM) | 0.2 (≈ 0.51 µM) | 0.003 (≈ 0.00765 µM) | 0.025 (≈ 0.0637 µM) | 1 | 0.05 (≈ 0.127 µM) | 7.8 |  |  |  |
| C[C@@H](N)[C@@H]1CCN(c2c(F)c(N)c3c(=O)c(C(=O)O)cn(C4CC4)c3c2F)C1 | 0.025 (≈ 0.0637 µM) | 6 (≈ 0.0153 µM) | 3 (≈ 0.00765 µM) | 0.003 (≈ 0.00765 µM) | 0.025 (≈ 0.0637 µM) |  |  | 0.4 (≈ 1.02 µM) | 0.05 (≈ 0.127 µM) | 0.006 (≈ 0.0153 µM) | 0.006 (≈ 0.0153 µM) | 0.7 | 0.025 (≈ 0.0637 µM) | <7.8 | 4 | 2 | 0.2 |
| CCN[C@H](C)[C@@H]1CCN(c2c(F)c(N)c3c(=O)c(C(=O)O)cn(C4CC4)c3c2F)C1 | 0.05 (≈ 0.119 µM) | 3 (≈ 0.00714 µM) | 3 (≈ 0.00714 µM) | 0.006 (≈ 0.0143 µM) | 0.1 (≈ 0.238 µM) |  |  | 1.6 (≈ 3.81 µM) | 0.2 (≈ 0.476 µM) | 0.003 (≈ 0.00714 µM) | 0.025 (≈ 0.0595 µM) |  | 0.1 (≈ 0.238 µM) | 15 |  | 1 | 0.5 |
| CCN[C@H](C)[C@H]1CCN(c2nc3c(cc2F)c(=O)c(C(=O)O)cn3-c2ccc(F)cc2F)C1 (racemic) | 0.4 (≈ 0.869 µM) | 100 (≈ 0.217 µM) | 13 (≈ 0.0282 µM) | 0.05 (≈ 0.109 µM) | 0.8 (≈ 1.74 µM) | 25 |  | 3.1 (≈ 6.73 µM) | 1.6 (≈ 3.47 µM) | 0.1 (≈ 0.217 µM) | 0.2 (≈ 0.434 µM) | 13 | 0.8 (≈ 1.74 µM) |  |  | 2 | 2 |
| CCNCC1CCN(c2cc3c(c(N)c2F)c(=O)c(C(=O)O)cn3C2CC2)C1 (configuration not stated) | 0.1 (≈ 0.257 µM) | 50 (≈ 0.129 µM) | 25 (≈ 0.0644 µM) | 0.2 (≈ 0.515 µM) | 0.4 (≈ 1.03 µM) | 90 |  | 1.6 (≈ 4.12 µM) | 0.8 (≈ 2.06 µM) | 0.1 (≈ 0.257 µM) | 0.05 (≈ 0.129 µM) | 3 | 0.1 (≈ 0.257 µM) |  |  | > 100 | 11 |
| CC1(CN)CCN(c2c(F)c(N)c3c(=O)c(C(=O)O)cn(C4CC4)c3c2F)C1 (configuration not stated) | 0.2 (≈ 0.51 µM) | 3 (≈ 0.00765 µM) | 3 (≈ 0.00765 µM) | 0.013 (≈ 0.0331 µM) | 0.1 (≈ 0.255 µM) |  |  | 0.8 (≈ 2.04 µM) | 0.2 (≈ 0.51 µM) | 0.013 (≈ 0.0331 µM) | 0.025 (≈ 0.0637 µM) | 1 | 0.1 (≈ 0.255 µM) |  | 9 | 8 | 1 |
| CNCC1CCN(c2nc3c(cc2F)c(=O)c(C(=O)O)cn3C2CC2)C1 (configuration not stated) | 0.1 (≈ 0.277 µM) | 25 (≈ 0.0694 µM) | 25 (≈ 0.0694 µM) | 0.2 (≈ 0.555 µM) | 0.2 (≈ 0.555 µM) | 3 |  | 0.8 (≈ 2.22 µM) | 0.4 (≈ 1.11 µM) | 0.05 (≈ 0.139 µM) | 0.2 (≈ 0.555 µM) | 1 | 0.2 (≈ 0.555 µM) |  |  | 21 | 7 |
| NC1CCN(c2c(F)cc3c(=O)c(C(=O)O)cn(C4CC4)c3c2C(F)(F)F)C1 (configuration not stated) | 0.1 (≈ 0.25 µM) |  |  | 0.2 (≈ 0.501 µM) |  | 3 | >100 |  |  |  |  | 1 | 0.1 (≈ 0.25 µM) | 250 |  |  | 22 |
| CNC(C)C1CCN(c2cc3c(c(N)c2F)c(=O)c(C(=O)O)cn3C2CC2)C1 (racemic) | 0.1 (≈ 0.257 µM) | 13 (≈ 0.0335 µM) | 6 (≈ 0.0154 µM) | 0.05 (≈ 0.129 µM) | 0.2 (≈ 0.515 µM) |  | >100 | 1.6 (≈ 4.12 µM) | 0.4 (≈ 1.03 µM) | 0.025 (≈ 0.0644 µM) | 0.025 (≈ 0.0644 µM) |  | 0.1 (≈ 0.257 µM) | 290 |  | 8 | 1 |
| CN[C@H](C)[C@@H]1CCN(c2c(F)c(N)c3c(=O)c(C(=O)O)cn(C4CC4)c3c2F)C1 | 0.05 (≈ 0.123 µM) | 6 (≈ 0.0148 µM) | 3 (≈ 0.00738 µM) | 0.006 (≈ 0.0148 µM) | 0.1 (≈ 0.246 µM) |  | <30 | 0.8 (≈ 1.97 µM) | 0.2 (≈ 0.492 µM) | 0.006 (≈ 0.0148 µM) | 0.013 (≈ 0.032 µM) |  | 0.05 (≈ 0.123 µM) | 24 |  |  |  |
